{
  "source": "ChEMBL document CHEMBL3576840",
  "about": "“Helical Antimicrobial Sulfono-γ-AApeptides” (J Med Chem, 2015)",
  "key": {"Staphylococcus aureus [1]": {"test_system": "Staphylococcus aureus", "assay": "Antimicrobial activity against methicillin-resistant Staphylococcus aureus ATCC 33592 after 16 hrs", "assay_type": "functional", "conditions": "ATCC 33592, 16 h"}, "[2]": {"test_system": "Staphylococcus epidermidis", "assay": "Antimicrobial activity against methicillin-resistant Staphylococcus epidermidis RP62A after 16 hrs", "assay_type": "functional"}, "Enterococcus faecalis": {"test_system": "Enterococcus faecalis", "assay": "Antimicrobial activity against Enterococcus faecalis ATCC 700802 after 16 hrs", "assay_type": "functional", "conditions": "ATCC 700802, 16 h", "method_in_brief": "(§1)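 Broth microdilution: overnight cultures were reinoculated at 1:100, grown to mid-log phase, and diluted to 1 × 10^6 CFU/mL. Cells were mixed 1:1 with serial dilutions […] and incubated 16 h at 37 °C, then read at 600 nm. MIC is the lowest concentration with no growth. Repeated multiple times, in duplicate.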"}, "Pseudomonas aeruginosa": {"test_system": "Pseudomonas aeruginosa", "assay": "Antimicrobial activity against Pseudomonas aeruginosa ATCC 27853 after 16 hrs", "assay_type": "functional", "conditions": "ATCC 27853, 16 h", "method_in_brief": "as §1"}, "Escherichia [3]": {"test_system": "Escherichia", "assay": "Antimicrobial activity against Escherichia ATCC 25922 after 16 hrs", "assay_type": "functional", "conditions": "ATCC 25922, 16 h", "method_in_brief": "as §1"}, "[4]": {"assay": "Induction of hemolysis in human RBCs incubated for 1 hr", "assay_type": "cell-based, Erythrocyte", "conditions": "red blood cells", "method_in_brief": "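Fresh K2EDTA human RBCs were washed in PBS until the supernatant was clear and diluted to a 5% v/v suspension. This was mixed with equal volumes of compound dilutions for 1 h at 37 °C, centrifuged, and supernatant absorbance read at 360 nm. Hemolysis was normalized between PBS (0%) and 2% Triton X-100 (100%) controls. At least three repeats, in duplicate.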"}, "Staphylococcus aureus [5]": {"test_system": "Staphylococcus aureus", "assay": "Induction of membrane disruption in methicillin-resistant Staphylococcus aureus ATCC 33592 at 10 ug/ml incubated for 2 hrs by DAPI and propidium iodide staining based fluorescence microscopy", "assay_type": "functional, organism-based", "method_in_brief": "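Mid-log bacteria treated with compound (10 μg/mL) at 37 °C for 2 h, pelleted, washed, stained with PI (5 μg/mL) then DAPI (10 μg/mL) for 15 min on ice; untreated cells as control; imaged by fluorescence microscopy under 100× oil immersion; PI uptake taken as membrane damage; three repeats.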"}, "Escherichia [6]": {"test_system": "Escherichia", "assay": "Induction of membrane disruption in Escherichia ATCC 25922 at 10 ug/ml incubated for 2 hrs by DAPI and propidium iodide staining based fluorescence microscopy", "assay_type": "functional, organism-based", "method_in_brief": "(§2)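 Mid-log bacteria were incubated with 10 μg/mL compound for 2 h at 37 °C, pelleted at 5000 g and washed. Staining used PI (5 μg/mL) then DAPI (10 μg/mL), 15 min on ice. Imaged by fluorescence microscopy with a 100× oil objective; untreated bacteria served as controls.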"}, "Escherichia [7]": {"test_system": "Escherichia", "assay": "Induction of cell aggregation of Escherichia ATCC 25922 at 10 ug/ml incubated for 2 hrs by DAPI and propidium iodide staining based fluorescence microscopy", "assay_type": "functional, organism-based", "method_in_brief": "as §2"}, "Staphylococcus aureus [8]": {"test_system": "Staphylococcus aureus", "assay": "Bactericidal activity against methicillin-resistant Staphylococcus aureus ATCC 33592 at 12.5 to 50 ug/ml measured after 30 mins by colony count based time-kill assay", "assay_type": "functional, organism-based", "method_in_brief": "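Time-kill: MRSA grown to mid-log in TSB, diluted to 10^6 CFU/mL, exposed to compound at several multiples of MIC for 10 min, 30 min, 1 h and 2 h; samples diluted 10^2–10^4-fold, plated on TSB agar, colonies counted after overnight 37 °C; viability plotted against time; three repeats.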"}, "Escherichia [9]": {"test_system": "Escherichia", "assay": "Bactericidal activity against Escherichia ATCC 25922 at 25 and 50 ug/ml measured after 1 hr by colony count based time-kill assay", "assay_type": "functional, organism-based", "method_in_brief": "(§3)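 Time-kill: MRSA and E. coli were grown to mid-log phase in TSB and diluted to 10^6 CFU/mL. Suspensions were exposed to several compound concentrations for 10 min, 30 min, 1 h and 2 h. Samples were diluted 10^2–10^4-fold, plated on TSB agar and incubated overnight at 37 °C. Colonies were counted and plotted against exposure time. Three repeats.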"}, "Escherichia [10]": {"test_system": "Escherichia", "assay": "Bactericidal activity against Escherichia ATCC 25922 assessed as reduction bacterial colony count at 25 ug/ml measured after 10 mins to 2 hrs by colony count based time-kill assay", "assay_type": "functional", "method_in_brief": "as §3"}, "[11]": {"assay": "Stability in presence of 0.1 mg/ml pronase in 100 mM pH 7.8 ammonium bicarbonate buffer at 37 degC assessed as compound degradation after 18 hrs by HPLC method", "assay_type": "physicochemical", "conditions": "pH 7.8, 18 h", "method_in_brief": "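Compound or control peptide AcVQIVYK (1 mg/mL) was incubated 18 h at 37 °C with Pronase in ammonium bicarbonate. Mixtures were dried by speed-vac at 60 °C, redissolved in water and run on analytical RP-HPLC: 5–100% acetonitrile/0.1% TFA gradient over 40 min at 1 mL/min.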"}, "N2a": {"test_system": "N2a", "assay": "Cytotoxicity against mouse N2a cells assessed as cell viability after 36 hrs by MTT assay"}},
  "note": "Calls of active or inactive are those of the source. The calls are words filed in the database; no cut-off is given here.",
  "data": [
    {"smiles": "NCCCC[C@@H](CN(CC(N)=O)S(=O)(=O)CCN)NC(=O)CN(C[C@H](Cc1ccccc1)NC(=O)CN(C[C@H](Cc1ccccc1)NC(=O)CN(C[C@H](Cc1ccccc1)NC(=O)CN(C[C@H](CCCCN)NC(=O)CN(C[C@H](Cc1ccccc1)NC(=O)CN(C[C@H](Cc1ccccc1)NC(=O)CN(C[C@@H](N)Cc1ccccc1)S(=O)(=O)Cc1ccccc1)S(=O)(=O)CCN)S(=O)(=O)Cc1ccccc1)S(=O)(=O)CCN)S(=O)(=O)Cc1ccccc1)S(=O)(=O)CCN)S(=O)(=O)Cc1ccccc1", "values": [
      {"measurement": "MIC", "setting": "Staphylococcus aureus [1]", "result": 2, "unit": "µg/mL"},
      {"measurement": "MIC", "setting": "[2]", "result": 2, "unit": "µg/mL"},
      {"measurement": "MIC", "setting": "Enterococcus faecalis", "result": 2, "unit": "µg/mL"},
      {"measurement": "MIC", "setting": "Pseudomonas aeruginosa", "result": 4, "unit": "µg/mL"},
      {"measurement": "MIC", "setting": "Escherichia [3]", "result": 4, "unit": "µg/mL"},
      {"measurement": "HC50 at 1 h", "setting": "[4]", "result": 100, "unit": "µg/mL"},
      {"measurement": "Activity", "setting": "Staphylococcus aureus [5]", "result": "Active"},
      {"measurement": "Activity", "setting": "Escherichia [6]", "result": "Active"},
      {"measurement": "Activity", "setting": "Escherichia [7]", "result": "Active"},
      {"measurement": "Activity", "setting": "Staphylococcus aureus [8]", "result": "Active"},
      {"measurement": "Activity", "setting": "Escherichia [9]", "result": "Active"},
      {"measurement": "Activity", "setting": "Escherichia [10]", "result": 1, "unit": "×10⁵ CFU/ml"},
      {"measurement": "Stability", "setting": "[11]", "result": "Stable"},
      {"measurement": "EC50", "setting": "N2a", "result": 120, "unit": "µg/mL"}
    ]}
  ]
}
